Screens deposited in PubChem by The Scripps Research Institute Molecular Screening Center.
TCR CD3 inh: inhibitors of human TCR-CD3 interaction, primary screen, biochemical, fluorescence, TAMRA-labeled TCR probe; AID 651800, 2012; inhibition, % at 9.4 µM; 360,000 compounds, 0.37% hits; T-cell receptor (TCR); in the data active means inhibition above about 19%;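 further: recombinant mutant TCR 2C K166C tagged with TAMRA read by polarization; 0% = receptor in buffer alone and 100% = receptor with positive control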
SIAE primary: human SIAE inhibitors, primary screen, biochemical, fluorescence polarization, FP-Rh probe, 1536-well HTS | AID 1053197, 2014 | Sialate O-acetylesterase (Homo sapiens), Q9HAT2 | SIAE FP-Rh probe binding | inhibition, % at 9.66 µM | 370,000 compounds, 0.69% hits;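 active means inhibition above a cutoff: mean of compounds within the control limits plus 3 SD of those, cut at about 17% in these data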;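 further: 0% = plate median of compound wells and 100% = probe without SIAE protein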
rCAG binder: binders of r(CAG) RNA repeats, primary screen, biochemical, fluorescence | r(CAG) RNA repeat, TO-PRO-1 dye displacement fluorescence | inhibition, % at 3 µM | 370,000 compounds, 1.3% hits | AID 651821, 2012;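 active means inhibition above the plate cutoff, the mean of all test compounds on that plate plus 3 SD, cut at about 35% in these data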;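 further: 0% = DMSO alone and 100% = 100 µM mitoxantrone as full dye displacement; higher means more dye released from RNA so lower well fluorescence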
HTRA1 inhibitor: HTRA1 serine protease inhibitors, primary screen, biochemical, fluorescence polarization, HTS; recombinant HTRA1, FP-rhodamine activity-based probe; inhibition, % at 5.96 µM; 340,000 compounds, 0.5% hits; AID 504803, 2011; in the data active means inhibition above about 36%;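 further: 0% = enzyme with DMSO and 100% = wells lacking enzyme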
ABHD4 inh: ABHD4 inhibitors, primary screen, biochemical, fluorescence polarization, mouse. AID 720543, 2013. 370,000 compounds, 0.54% hits. (Lyso)-N-acylphosphatidylethanolamine lipase (Mus musculus), Q8VD66. purified mABHD4, FP-Rh probe fluorescence polarization. inhibition, % at 8.92 µM;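 active means inhibition exceeding the mean over every tested compound plus 3 SD, cut at about 30% in these data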;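 further: 0% = plate median of compound wells and 100% = S159A mutant with DMSO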
Target sequence (Q8VD66 whole entry, looked up): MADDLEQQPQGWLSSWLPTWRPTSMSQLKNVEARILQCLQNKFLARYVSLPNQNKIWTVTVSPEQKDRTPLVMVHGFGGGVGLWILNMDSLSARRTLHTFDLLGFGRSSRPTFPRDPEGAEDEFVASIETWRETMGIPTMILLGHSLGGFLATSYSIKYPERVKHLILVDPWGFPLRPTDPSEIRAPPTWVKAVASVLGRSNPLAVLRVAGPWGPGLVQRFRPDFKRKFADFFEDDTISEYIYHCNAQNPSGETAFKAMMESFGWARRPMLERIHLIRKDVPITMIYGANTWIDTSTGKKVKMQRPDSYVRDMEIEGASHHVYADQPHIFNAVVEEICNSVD
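Assay system: wild-type mouse ABHD4 protein; compound: single nominal dose of 8.92 µM, 0.89% DMSO final; schedule: 45 min + 60 min at 25 °C; measured by: FP readout, ex 525 nm / em 598 nm; evaluation: % inhibition of FP-Rh probe binding versus controls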
HTRA1 inh conf: HTRA1 protease inhibitors, retest, confirmation, biochemical, fluorescence polarization | shares compounds with HTRA1 inhibitor | recombinant HTRA1, FP-rhodamine activity-based probe | inhibition, % at 5.96 µM | 1,600 compounds, 66% hits;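 active means mean inhibition over three repeats above a set limit taken from the earlier primary screen, cut at about 37% in these data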;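 further: 0% = HTRA1 with DMSO and 100% = wells lacking HTRA1; inhibitors block probe binding so polarization drops and inhibition rises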
Starred values were filed as active, the others as inactive; . = no result shown. Rows were chosen to be rich in hits. Some 2.5% of all compounds tested hit in one or more screens of this group.

SMILES	TCR CD3 inh	SIAE primary	rCAG binder	HTRA1 inhibitor	ABHD4 inh	HTRA1 inh conf
Cc1ccc(CNC(=O)c2ccc3c(=O)n(CC4CCCO4)c(=S)[nH]c3c2)cc1 (stereo unspecified)	5.8	4.7	0.2	-3.0	-3.0	.
Cc1ccccc1-c1nc(C(=O)NCC2CCCO2)cc2c1[nH]c1ccccc12 (stereo unspecified)	-3.0	-0.9	7.0	-89.9	-17.9	.
CC(=O)C(C(C)=O)c1c(Cl)c(O)c(O)c2c(C(=O)c3ccccc3)coc12	-1.9	-1.3	9.0	65.5*	42.7*	82.2*
O=C(CSCc1cccc(Br)c1)N=Nc1c(O)[nH]c2ccccc12	4.1	-0.8	5.7	-14.0	-1.3	.
O=C1c2ccccc2-c2onc3ccc(Oc4ccccc4)c1c23	-34.1	-6.5	-7.4	39.3*	-31.5	22.3
CC1(C)CC2(CC(c3ccccc3F)c3ccc(O)c(O)c3O2)NC(=S)N1 (stereo unspecified)	5.9	4.4	6.2	60.9*	20.7	58.0*
Oc1ccc2ccccc2c1/C=N/Nc1nnc(-c2ncc[nH]2)c2ccccc12	7.3	16.0	11.9	38.4*	23.3	100.2*
COc1ccc2c(c1)-c1c(ssc1=S)C(C)(C)N2	-2.4	7.3	5.1	37.5*	22.9	37.2*
CC1=C(C)CC(C(=O)NC2CCCC2)C(C(=O)O)C1 (stereo unspecified)	2.5	6.0	-2.5	0.9	-1.8	.
CCC(C)[C@H](NC(=O)[C@@H]1CSC2c3ccccc3C(=O)N21)C(=O)NCc1ccncc1 (stereo partly specified)	-0.5	-3.1	3.5	0.1	-0.5	.
Cc1ccc2[nH]cc(S(=O)(=O)c3ccc(C(C)C)cc3)c(=O)c2c1	6.5	-5.0	3.7	-7.0	3.7	.
CCN1CCc2c(sc(NC(=O)c3ccc4ccccc4c3)c2C(N)=O)C1	0.6	-10.5	9.6	-33.0	-4.5	.
COC1=CC(=O)C(O)=C(CCCCCCC/C=C/CCCCCCCC2=C(O)C(=O)C=C(OC)C2=O)C1=O	.	.	.	64.4*	.	93.5*
O=S(=O)(c1cccnc1)N1CCn2cccc2C1c1ccccc1F (stereo unspecified)	4.3	4.6	-3.6	77.2*	2.8	28.9
COc1ccc2sc(-c3ccc(N(C)C)cc3)c(C#CCCO)c2c1	0.2	3.0	15.0	36.6*	19.1	24.5
CC(OC(=O)c1ccco1)C(=O)Nc1ccc(C(F)(F)F)cc1 (stereo unspecified)	-4.9	-7.9	-1.1	-10.9	-11.6	.
CCOC(=O)c1cnc(SCC(=O)OCC(=O)N(CC)C2CCS(=O)(=O)C2)nc1N (stereo unspecified)	0.5	4.2	-4.3	-1.4	-2.6	.
CSc1ccccc1NC(=O)CN(C)C(=O)c1ccc(-n2cccn2)cc1	0.5	4.3	3.9	3.6	0.0	.
COc1ccc(Br)cc1C(=O)Nc1ccc(N2CCN(S(C)(=O)=O)CC2)cc1	3.4	5.5	6.0	0.7	5.3	.
Cc1ccc(CNC(=O)CN2C(=O)NC(C)(c3cccc(Br)c3)C2=O)cc1 (stereo unspecified)	-1.7	-2.7	4.3	-5.8	-4.0	.
CC(C)(C)c1cc(C(=O)N/N=C/c2ccccc2O)n(-c2ccccc2)n1	-0.9	-4.5	5.1	36.9*	-0.8	51.4*
COc1ccc2sc(-c3ccc(N(C)C)cc3)c(C#Cc3cncn3C)c2c1	-2.9	12.2	14.5	47.9*	17.9	24.0
O=C(NCc1ccco1)c1noc2c1CCCC2	-1.3	0.1	-1.8	-4.3	4.3	.
COc1ccccc1CNC(=O)Nc1cccs1	2.1	-10.6	14.5	-0.5	1.7	.
Cc1c(CCOC(=O)c2ccc(Cl)cc2Cl)sc[n+]1CC(=O)c1ccc(Br)cc1	-0.1	-1.1	5.8	-23.4	29.1	.
SMILES	TCR CD3 inh	SIAE primary	rCAG binder	HTRA1 inhibitor	ABHD4 inh	HTRA1 inh conf
N#Cc1c(N)[nH]c2ccc(Sc3ccccc3)cc12	5.3	9.1	11.2	41.0*	13.5	32.9
c1ccc(CNc2ccc(N3CCOCC3)cc2)cc1	1.3	14.4	6.8	52.1*	26.3	16.8
O=C(NN=C1CCN(Cc2ccccc2)CC1)c1cc(Br)ccc1O	13.3	11.1	11.3	39.6*	8.8	12.6
O=C(Nc1ccccc1C(=O)N1CCCCCC1)c1ccccc1	1.9	-4.4	-4.0	-2.7	-6.4	.
Cc1nn(-c2ccccc2)c(C)c1C=O	-2.5	-1.1	1.4	.	0.0	.
N#CC1=C(N)N(c2ccc(Br)cc2)C2=C(C(=O)CCC2)C1c1cccnc1 (stereo unspecified)	-1.9	5.1	5.5	46.0*	15.4	-0.8
CCOC(=O)c1ccc(Cl)c(NC(=O)c2ccc(-c3ccccc3)cc2)c1	1.5	-0.1	-1.1	-5.4	3.0	.
Oc1c(CNc2ccccc2)cc(COCc2ccccc2)c2cccnc12	-4.0	19.2*	7.6	49.1*	8.1	15.0
CC(C)OC(=O)c1sc2nc(-c3ccccc3)ccc2c1N	-6.2	-5.2	9.2	-15.8	0.1	.
O=C(O)c1cccc(Cn2c(Cl)c(/C=N/NC(=O)c3cc4ccccc4cc3O)sc2=O)c1	11.8	-32.2	77.2*	49.7*	-36.3	55.2*
Cc1cc(C)c(O)c(CN(C)Cc2cc(Cl)cc(Cl)c2O)c1	-9.9	9.0	10.4	62.5*	5.4	55.1*
CC(=NNc1nc2ccccc2s1)c1ccncn1	7.3	5.4	1.9	48.1*	16.6	34.2
Cc1nc(N2CCN(c3ccccc3)CC2)[nH]c(=O)c1Cc1ccccc1	-2.1	5.5	2.3	0.8	1.9	.
CCOc1ccc2c(ccc(/C=C/c3cc(C)c4cccnc4c3O)[n+]2C)c1	.	.	.	63.5*	.	89.5*
CCCC1Nc2ccc(C(=O)O)cc2C2C=CCC12 (stereo unspecified)	.	.	.	38.9*	.	38.5*
COc1cc(C)c(C(=O)Oc2cc(C)c(C(=O)O)c(O)c2C)c(O)c1C(=O)O	10.2	-29.8	15.1	-9.6	5.2	.
Cc1cccc2cc(-c3ccccc3)c(-c3ccccc3)c[n+]12	2.6	1.1	4.4	56.1*	17.4	74.1*
CC[C@H](C)/C=C/C1=CC2=C(Cl)C(=O)[C@@]3(C)OC(=O)C(C(=O)[C@H](C)[C@@H](C)O)=C3C2=CO1	.	.	.	54.3*	.	68.3*
Cc1ccc2c(c1)c(C)cc[n+]2Cc1ccccc1	3.9	5.1	2.7	42.3*	-0.1	5.8
Cc1ccc(C(=O)NCCN2CCOCC2)c(Cl)c1	-9.9	-3.1	-4.7	3.6	-5.8	.
CCC/C(C)=N/NC(=O)c1ccccc1O	5.4	0.7	0.8	8.4	5.1	.
CCC(=O)N1CCCC1(C)C(=O)Nc1ccc(OC(F)F)cc1 (stereo unspecified)	-8.9	-2.3	0.1	.	2.2	.
COc1ccc(C2C(C(=O)c3sc(C)nc3C)=C(O)C(=O)N2CCN2CCOCC2)cc1 (stereo unspecified)	0.8	3.5	0.1	5.3	1.4	.
Oc1ccc(C23CC4CC(CC(C4)C2)C3)cc1O	-3.2	4.3	7.9	58.8*	17.9	81.1*
